Experiments:
[1] = cited from earlier work
[2] = system: MDA-MB-231 or MDA-MB-468 cells; assay: Cell viability/growth of breast cancer cells harboring active STAT3; type: cell-based, human; conditions: for activity against breast cancer cells: up to 10 μM; for viability, anchorage-dependent and independent growth, and colony formation: at 1 μM or less
[3] = system: STAT5:STAT5 homodimers; type: biochemical; conditions: 10 µM, MGFe probe (Fig. S6)
[4] = molecular target: T1, STAT1:STAT1 homodimers (Mus musculus, UniProt P42225); type: biochemical; conditions: 10 µM, MGFe probe (Fig. S6)
T1 sequence (P42225 2-749 limits assumed): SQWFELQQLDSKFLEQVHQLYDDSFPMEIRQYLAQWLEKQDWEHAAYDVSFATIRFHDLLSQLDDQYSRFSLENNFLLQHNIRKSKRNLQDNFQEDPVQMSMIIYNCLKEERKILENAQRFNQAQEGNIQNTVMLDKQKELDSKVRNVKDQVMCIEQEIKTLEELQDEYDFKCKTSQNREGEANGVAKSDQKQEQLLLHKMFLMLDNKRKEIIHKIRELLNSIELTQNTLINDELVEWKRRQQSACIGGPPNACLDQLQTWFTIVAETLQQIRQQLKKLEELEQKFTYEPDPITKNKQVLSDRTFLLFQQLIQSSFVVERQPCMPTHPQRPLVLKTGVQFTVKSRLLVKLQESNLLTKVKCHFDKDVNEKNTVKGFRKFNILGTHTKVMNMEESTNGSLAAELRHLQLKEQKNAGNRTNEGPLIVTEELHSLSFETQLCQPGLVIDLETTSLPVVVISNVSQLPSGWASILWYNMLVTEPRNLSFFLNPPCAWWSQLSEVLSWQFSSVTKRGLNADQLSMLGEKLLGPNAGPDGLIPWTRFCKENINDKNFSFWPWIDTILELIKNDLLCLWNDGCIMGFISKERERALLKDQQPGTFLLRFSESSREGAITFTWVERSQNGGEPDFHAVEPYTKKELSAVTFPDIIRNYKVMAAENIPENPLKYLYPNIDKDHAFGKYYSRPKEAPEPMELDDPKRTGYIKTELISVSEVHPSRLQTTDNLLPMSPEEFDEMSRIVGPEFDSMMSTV

[5] = system: MDA-MB-231 cells; assay: Clonogenic; type: cell-based, human; conditions: treated once
How it was run: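 Cells were seeded as single-cell cultures at 250 cells per well. They were treated once the next day with test compound at 0–1 μM and cultured until large colonies were visible. Colonies were stained with crystal violet for 4 h and photographed. Data came from three independent determinations.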

effect on DNA-binding activity of STAT5:STAT5 homodimers [3] | effect on DNA-binding activity of STAT1:STAT1 homodimers [4] | SMILES | further results
minimal effect | minimal effect | O=C(NO)c1ccc(N(Cc2ccc(C3CCCCC3)cc2)C(=O)[C@H]2CCN2S(=O)(=O)c2c(F)c(F)c(F)c(F)c2F)cc1O [Compound 8d] | –
minimal effect | minimal effect | O=C(NO)c1ccc(N(Cc2ccc(C3CCCCC3)cc2)C(=O)[C@H]2CCN2S(=O)(=O)c2c(F)c(F)c(F)c(F)c2F)c(F)c1 [Compound 8f] | –

Continued, compound first:

SMILES | effect on DNA-binding activity of STAT5:STAT5 homodimers [3] | effect on DNA-binding activity of STAT1:STAT1 homodimers [4] | further results
CN(CC(=O)N(Cc1ccc(C2CCCCC2)cc1)c1ccc(C(=O)O)c(O)c1)S(=O)(=O)c1c(F)c(F)c(F)c(F)c1F [BP-1-102] | – | – | cellular activities of parent lead compounds [1]: 10 to 20 µM
O=C(O)c1ccc(N(Cc2ccc(C3CCCCC3)cc2)C(=O)[C@H]2CCN2S(=O)(=O)c2c(F)c(F)c(F)c(F)c2F)cc1O [Compound 5a, (R)-4-(N-(4-cyclohexylbenzyl)-1-((perfluorophenyl)sulfonyl)azetidine-2-carboxamido)-2-hydroxybenzoic acid] | – | – | activity against breast cancer cells [2]: no activity
O=C(O)c1ccc(N(Cc2ccc(C3CCCC3)cc2)C(=O)[C@H]2CCN2S(=O)(=O)c2c(F)c(F)c(F)c(F)c2F)cc1O [Compound 5e] | minimal effect | minimal effect | –
O=C(O)c1ccc(N(Cc2ccc(C3CCOCC3)cc2)C(=O)[C@H]2CCN2S(=O)(=O)c2c(F)c(F)c(F)c(F)c2F)cc1O [Compound 5g] | minimal effect | minimal effect | –
O=C(O)c1cc(F)c(N(Cc2ccc(C3CCCCC3)cc2)C(=O)[C@H]2CCN2S(=O)(=O)c2c(F)c(F)c(F)c(F)c2F)cc1O [Compound 5i] | minimal effect | minimal effect | –
O=C(O)c1ccc(N(Cc2ccc(C3CCCCC3)nc2)C(=O)[C@H]2CCN2S(=O)(=O)c2c(F)c(F)c(F)c(F)c2F)cc1O [Compound 5m] | minimal effect | minimal effect | –
O=C(O)c1ccc(N(Cc2ccc(C3CCOCC3)nc2)C(=O)[C@H]2CCN2S(=O)(=O)c2c(F)c(F)c(F)c(F)c2F)cc1O [Compound 5n] | minimal effect | minimal effect | –
COC(=O)c1ccc(N(Cc2cnc(C3CCCCC3)cn2)C(=O)[C@H]2CCN2S(=O)(=O)c2c(F)c(F)c(F)c(F)c2F)c(F)c1 [Compound 7e] | – | – | viability, anchorage-dependent and independent growth, and colony formation [2]: strongly inhibited; inhibition of colony formation ([5]; 0.5 μM): minimal to moderate inhibition of colony formation; inhibition of colony formation ([5]; 1 μM): near-complete inhibition
COC(=O)c1ccc(N(Cc2cnc(C3CCCCC3)cn2)C(=O)[C@H]2CCN2S(=O)(=O)c2c(F)c(F)c(F)c(F)c2F)cc1O [Compound 7f] | – | – | viability, anchorage-dependent and independent growth, and colony formation [2]: strongly inhibited; inhibition of colony formation ([5]; 0.5 μM): minimal to moderate inhibition of colony formation; inhibition of colony formation ([5]; 1 μM): significant inhibition
O=C(NO)c1ccc(N(Cc2ccc(C3CCCCC3)cn2)C(=O)[C@H]2CCN2S(=O)(=O)c2c(F)c(F)c(F)c(F)c2F)c(F)c1 [Compound 8l] | – | – | activity against breast cancer cells [2]: weakly active
CN(CC(=O)N(Cc1ccc(C2CCCCC2)cc1)c1ccc(C(=O)O)cc1)S(=O)(=O)c1c(F)c(F)c(F)c(F)c1F [SH4-54] | – | – | cellular activities of parent lead compounds [1]: 4.5 µM
CN(CC(=O)N(Cc1ccc(C2CCCCC2)cc1)c1ccc(C(=O)NO)cc1)S(=O)(=O)c1c(F)c(F)c(F)c(F)c1F [SH5-07] | – | – | cellular activities of parent lead compounds [1]: 3.8 µM

From paper PMC7816766 (Journal of Medicinal Chemistry, 2020)
